Laboratory results as given in ChEMBL document CHEMBL4052624, “Metallo-β-lactamase inhibitors by bioisosteric replacement: Preparation, activity and binding” (Eur J Med Chem, 2017).
Active and inactive are the calls of the source. No cut-off for these calls is given here.

Assays:
[1] = target: T1, Beta-lactamase VIM-2 (Pseudomonas aeruginosa, UniProt Q9K2N0); assay: Inhibition of Pseudomonas aeruginosa 301-5473 6His-tagged VIM-2 (V27 to E268 residues) expressed in Escherichia coli BL21 Star(DE3) pLysS using nitrocefin as substrate preincubated for 5 mins followed by substrate addition by spectrophotometric analysis
Method in brief: (§1)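 Purified VIM-2 and GIM-1 were each used at 10 nM in 50 mM HEPES pH 7.2 with ZnCl₂ and BSA. Each enzyme was preincubated with inhibitor at 25 °C for 5 min, using sixteen concentrations in a 2-fold series. Nitrocefin was then added and the absorbance rise at 482 nm was read. Initial velocities, measured in triplicate, were fitted to log[inhibitor] vs response curves to give IC50. Line 3 is the ratio of the two IC50s.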

[2] = target: GIM-1 protein (Pseudomonas aeruginosa, UniProt Q704V1); assay: Inhibition of Pseudomonas aeruginosa 6His-tagged GIM-1 (Q19 to D250 residues) expressed in Escherichia coli BL21 Star(DE3) pLysS using nitrocefin as substrate preincubated for 5 mins followed by substrate addition by spectrophotometric analysis; conditions: read-out: IC50
Method in brief: (§2)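 His-tagged enzyme, TEV-cleaved, ~95% pure by SDS-PAGE. 10 nM enzyme with 16 inhibitor concentrations in a 2-fold series, in 50 mM HEPES pH 7.2 with ZnCl2 and BSA, preincubated 5 min at 25 °C. Then 100 µM substrate added: imipenem for NDM-1 read at 260 nm, nitrocefin for GIM-1 read at 482 nm. Initial rates in triplicate, fitted to a log[inhibitor] dose–response curve for IC50.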

[3] = Inhibition of Klebsiella pneumoniae 6His-tagged NDM1 (G36 to R280 residues) expressed in Escherichia coli BL21 Star(DE3) pLysS using imipenem as substrate preincubated for 5 mins followed by substrate addition by spectrophotometric analysis; conditions: read-out: IC50; method in brief: as §2
[4] = target: Beta-lactamase VIM-2 (Pseudomonas aeruginosa) (UniProt Q9K2N0); assay: Inhibition of Pseudomonas aeruginosa 301-5473 VIM-2 expressed in Escherichia coli SNO3 whole cells using nitrocefin as substrate at 250 uM preincubated for 20 mins followed by substrate addition measured every min up to 60 mins by spectrophotometric analysis relative to control
Method in brief: (§3)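 β-lactamase-negative E. coli SNO3 carrying blaVIM-2, blaGIM-1 or blaNDM-1 in pET26b(+). Hydrolysis of the reporter substrate followed as the initial slope over up to 60 min. Percent inhibition calculated from slopes relative to a no-inhibitor control; EDTA used as positive control.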

[5] = target: GIM-1 protein (Pseudomonas aeruginosa) (UniProt Q704V1); assay: Inhibition of Pseudomonas aeruginosa GIM-1 expressed in Escherichia coli SNO3 whole cells using nitrocefin as substrate at 250 uM preincubated for 20 mins followed by substrate addition measured every min up to 60 mins by spectrophotometric analysis relative to control; method in brief: as §3
[6] = tested on: Klebsiella pneumoniae; assay: Inhibition of Klebsiella pneumoniae NDM1 expressed in Escherichia coli SNO3 whole cells using imipenem as substrate at 250 uM preincubated for 20 mins followed by substrate addition measured every min up to 60 mins by spectrophotometric analysis relative to control; method in brief: as §3
[7] = target: Beta-lactamase VIM-2 (Pseudomonas aeruginosa) (UniProt Q9K2N0); assay: Inhibition of VIM-2 in Pseudomonas aeruginosa K34-7 assessed as potentiation of meropenem-induced antimicrobial activity by measuring meropenem MIC at 125 uM after 20 hrs (reference value: 32 to 64 mg/L)
[8] = tested on: Klebsiella pneumoniae; assay: Inhibition of NDM-1 in Klebsiella pneumoniae K66-45 assessed as potentiation of meropenem-induced antimicrobial activity by measuring meropenem MIC at 125 uM after 20 hrs (reference value: 32 to 64 mg/L)
[9] = tested on: Pseudomonas aeruginosa; assay: Growth inhibition of Pseudomonas aeruginosa K34-7 after 20 hrs
[10] = tested on: Klebsiella pneumoniae; assay: Growth inhibition of Klebsiella pneumoniae K66-45 after 20 hrs
[11] = tested on: Escherichia coli; assay: Inhibition of VIM-29 in Escherichia coli 50639799 assessed as potentiation of meropenem-induced antimicrobial activity by measuring meropenem MIC at 125 uM after 20 hrs (reference value: 8 to 32 mg/L)
[12] = tested on: Pseudomonas aeruginosa; assay: Selectivity ratio of IC50 for Pseudomonas aeruginosa 301-5473 6His-tagged VIM-2 (V27 to E268 residues) expressed in Escherichia coli BL21 Star(DE3) pLysS to IC50 for Pseudomonas aeruginosa 6His-tagged GIM-1 (Q19 to D250 residues) expressed in Escherichia coli BL21 Star(DE3) pLysS; method in brief: as §1
[13] = target: T1, Beta-lactamase VIM-2; assay: Inhibition of Pseudomonas aeruginosa VIM-2 expressed in Escherichia coli NCB326-1B2 using nitrocefin as substrate after 5 mins by spectrophotometric analysis
[14] = tested on: Pseudomonas aeruginosa; assay: Selectivity ratio of IC50 for Pseudomonas aeruginosa 6His-tagged GIM-1 (Q19 to D250 residues) expressed in Escherichia coli BL21 Star(DE3) pLysS to IC50 for Pseudomonas aeruginosa 301-5473 6His-tagged VIM-2 (V27 to E268 residues) expressed in Escherichia coli BL21 Star(DE3) pLysS
[15] = Selectivity ratio of IC50 for Pseudomonas aeruginosa 6His-tagged GIM-1 (Q19 to D250 residues) expressed in Escherichia coli BL21 Star(DE3) pLysS to IC50 for Klebsiella pneumoniae 6His-tagged NDM1 (G36 to R280 residues) expressed in Escherichia coli BL21 Star(DE3) pLysS
[16] = tested on: Escherichia coli; assay: Growth inhibition of Escherichia coli 50639799 after 20 hrs

Chain of GIM-1 protein (Pseudomonas aeruginosa) (Q704V1 as listed by the source): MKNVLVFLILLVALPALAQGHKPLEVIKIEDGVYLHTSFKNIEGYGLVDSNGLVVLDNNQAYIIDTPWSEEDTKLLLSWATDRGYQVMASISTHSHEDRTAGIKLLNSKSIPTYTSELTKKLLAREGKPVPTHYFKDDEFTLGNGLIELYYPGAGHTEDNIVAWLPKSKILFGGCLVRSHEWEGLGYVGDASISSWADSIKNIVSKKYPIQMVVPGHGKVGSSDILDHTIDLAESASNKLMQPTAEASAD
Chain of GIM-1 protein (Q704V1 whole entry, the tested form may be a part): as the sequence (Q704V1 as listed by the source) above

In the case of `CCOP(=O)(OCC)C(CS)CCc1ccccc1` (stereo not drawn), the IC50 [1] is reported as 0.89 µM, the IC50 [2] is reported as 0.18 µM and the IC50 [3] is reported as 2.2 µM. It also gave an inhibition [4] of 78%, an inhibition [5] of 64% and an inhibition [6] of 33%. For the same compound, the MIC [7] was 32 µg/mL, the MIC [8] was 32 µg/mL and the MIC [9] was > 500 µg/mL. The MIC [10] was > 500 µg/mL, the MIC [11] was 8 µg/mL and the Ratio IC50 [12] was 5.

Work on `O=C(O)C(CS)CCCCc1ccccc1` (stereo not drawn) yielded an IC50 [1] of 2.9 µM, an IC50 [3] of 56 µM and an IC50 [13] of 1.1 µM.

For `O=P(O)(O)C(CS)CCCCc1ccccc1` (stereo not drawn), the IC50 [1] was 8.6 µM, the IC50 [2] was 16 µM and the IC50 [3] was 8.5 µM. It also gave an inhibition [4] of 94%, an inhibition [5] of 31% and an inhibition [6] of 42%. It also gave a Ratio IC50 [14] of 2 to 4 and a Ratio IC50 [15] of 2 to 4.

In the case of `CC(=O)SCC(CCCCc1ccccc1)P(=O)(O)O` (stereo not drawn), the IC50 [1] is reported as 1.8 µM, the IC50 [2] is reported as 20 µM and the IC50 [3] is reported as 2.5 µM. The inhibition [4] was 97%, the inhibition [5] was 50% and the inhibition [6] was 37%. The MIC [7] was 32 µg/mL, the MIC [8] was 32 µg/mL and the MIC [9] was > 500 µg/mL. For the same compound, the MIC [10] was > 500 µg/mL and the MIC [11] was 2 µg/mL.

In the case of `CCOP(=O)(OCC)C(CS)CCCc1ccccc1` (stereo not drawn), the IC50 [1] is reported as 0.38 µM, the IC50 [2] is reported as 0.31 µM and the IC50 [3] is reported as 1.8 µM. For the same compound, the inhibition [4] was 79%, the inhibition [5] was 48% and the inhibition [6] was 62%. For the same compound, the MIC [7] was 32 µg/mL, the MIC [8] was 32 µg/mL and the MIC [9] was > 500 µg/mL. For the same compound, the MIC [10] was > 500 µg/mL and the MIC [11] was 8 µg/mL.

Compound `CC(=O)SCC(Cc1ccccc1)c1nnn[nH]1` (stereo not drawn) has an IC50 [1] of 67 µM, an IC50 [2] of 203 µM and an IC50 [3] of 81 µM. It also gave an inhibition [4] of 76%, an inhibition [5] of 55% and an inhibition [6] of 32%.

Work on `CC(=O)SCC(CCCc1ccccc1)c1nnn[nH]1` (stereo not drawn) yielded an IC50 [1] of 42 µM, an IC50 [2] of 162 to 163 µM and an IC50 [3] of 144 µM. The inhibition [4] was 77% and the inhibition [5] was 20%.

In the case of `CCOP(=O)(OCC)C(CO)CCCCc1ccccc1` (stereo not drawn), the IC50 [1] is reported as > 10 µM, the IC50 [2] is reported as 280 µM and the IC50 [3] is reported as > 10 µM. The inhibition [4] was “inactive”, the inhibition [5] was 4% and the inhibition [6] was 1%.

For `CCOP(=O)(OCC)C(CO)CCc1ccccc1` (stereo not drawn), the IC50 [1] was > 10 µM, the IC50 [2] was > 10 µM and the IC50 [3] was > 10 µM.

In the case of `O=P(O)(O)C(CO)CCCCc1ccccc1` (stereo not drawn), the IC50 [1] is reported as 4.5 µM, the IC50 [2] is reported as > 10 µM and the IC50 [3] is reported as 127 µM. It also gave an inhibition [4] of 88%, an inhibition [5] of 14% and an inhibition [6] of 4%.

With `CC(=O)SCC(CCCc1ccccc1)P(=O)(O)O` (stereo not drawn) the IC50 [1] was 4.7 µM, the IC50 [2] was 26 µM and the IC50 [3] was 6.6 µM. For the same compound, the inhibition [4] was 95%, the inhibition [5] was 37% and the inhibition [6] was 38%. For the same compound, the MIC [7] was 32 µg/mL, the MIC [8] was 32 µg/mL and the MIC [9] was > 500 µg/mL. The MIC [10] was > 500 µg/mL, the MIC [16] was > 1000 µg/mL and the MIC [11] was 1 µg/mL.
